The source of these data is ChEMBL document CHEMBL2040729, “Lead optimization of 17β-HSD1 inhibitors of the (hydroxyphenyl)naphthol sulfonamide type for the treatment of endometriosis” (J Med Chem, 2012).

The target in assay [1] is T1, 17-beta-hydroxysteroid dehydrogenase type 1 (Homo sapiens) (UniProt P14061).
T1 sequence (whole entry): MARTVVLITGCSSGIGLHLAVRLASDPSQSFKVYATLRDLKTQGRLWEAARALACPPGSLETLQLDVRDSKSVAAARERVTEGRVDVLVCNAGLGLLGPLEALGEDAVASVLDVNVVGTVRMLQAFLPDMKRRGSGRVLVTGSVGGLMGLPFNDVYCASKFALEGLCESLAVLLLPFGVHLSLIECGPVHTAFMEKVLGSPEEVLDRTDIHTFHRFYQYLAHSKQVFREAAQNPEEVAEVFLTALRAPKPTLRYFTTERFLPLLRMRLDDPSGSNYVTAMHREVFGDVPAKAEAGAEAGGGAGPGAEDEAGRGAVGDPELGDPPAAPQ
Nature of the assay: Inhibition of human placenta cytosolic 17betaHSD1 using [3H]E1 as substrate at 10 nM after 10 mins by radioflow detection assay.

Assay [2] concerns the target T2, 17-beta-hydroxysteroid dehydrogenase type 1 (Homo sapiens, UniProt P14061).
T2 sequence (P14061 whole entry): T1 sequence (whole entry)
Nature of the assay: Inhibition of human placenta cytosolic 17betaHSD1 using [3H]E1 as substrate after 10 mins by radioflow detection assay. A digest of the protocol: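 Cytosolic 17β-HSD1 from fresh human placenta, obtained by ammonium sulfate precipitation. Incubated at 37 °C in 50 mM phosphate buffer with 20% glycerol and EDTA, with NADH 500 μM and compound (DMSO 1% final). Started with unlabeled + [3H]-E1 (500 nM final), stopped after 10 min with HgCl2, ether-extracted. E1/E2 quantified by radioflow HPLC as % conversion. At least three independent experiments.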

Assay [3] concerns the target T3, 17-beta-hydroxysteroid dehydrogenase type 2 (Homo sapiens, UniProt P37059).
T3 sequence (P37059 whole entry): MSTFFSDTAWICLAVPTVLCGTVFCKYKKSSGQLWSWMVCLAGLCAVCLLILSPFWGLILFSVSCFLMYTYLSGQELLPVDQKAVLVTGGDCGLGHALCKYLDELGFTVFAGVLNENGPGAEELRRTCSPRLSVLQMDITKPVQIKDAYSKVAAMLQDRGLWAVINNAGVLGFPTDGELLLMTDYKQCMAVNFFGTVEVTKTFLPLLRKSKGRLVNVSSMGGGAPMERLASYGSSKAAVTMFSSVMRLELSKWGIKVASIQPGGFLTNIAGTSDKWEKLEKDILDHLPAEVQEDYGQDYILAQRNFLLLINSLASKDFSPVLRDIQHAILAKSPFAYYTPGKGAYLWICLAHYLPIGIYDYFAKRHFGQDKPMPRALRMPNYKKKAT
Nature of the assay: Inhibition of human placenta microsomal 17betaHSD2 using [3H]E2 as substrate after 20 mins by radioflow detection assay. A digest of the protocol: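 Microsomal (pellet) fraction of fresh human placenta incubated with NAD+ 1500 μM, compound, and unlabeled + [3H]-E2 (500 nM final) for 20 min at 37 °C. Stopped with 1 mM HgCl2, ether-extracted. Steroids separated by HPLC with radioflow detection, conversion computed. Mean of three determinations.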

For assay [4], the species on record is Callithrix jacchus. The assay is described as follows: Inhibition of mormoset placenta cytosolic 17betaHSD1 using [3H]E1 as substrate at 50 nM after 10 mins by radioflow detection assay.
Assay [5] is filed under the species Callithrix jacchus. The assay is described as follows: Inhibition of mormoset placenta microsomal 17betaHSD2 using [3H]E2 as substrate at 50 nM after 20 mins by radioflow detection assay.
Assay [6] concerns the target T4, Estrogen receptor (Homo sapiens) (UniProt P03372).
T4 sequence (whole entry): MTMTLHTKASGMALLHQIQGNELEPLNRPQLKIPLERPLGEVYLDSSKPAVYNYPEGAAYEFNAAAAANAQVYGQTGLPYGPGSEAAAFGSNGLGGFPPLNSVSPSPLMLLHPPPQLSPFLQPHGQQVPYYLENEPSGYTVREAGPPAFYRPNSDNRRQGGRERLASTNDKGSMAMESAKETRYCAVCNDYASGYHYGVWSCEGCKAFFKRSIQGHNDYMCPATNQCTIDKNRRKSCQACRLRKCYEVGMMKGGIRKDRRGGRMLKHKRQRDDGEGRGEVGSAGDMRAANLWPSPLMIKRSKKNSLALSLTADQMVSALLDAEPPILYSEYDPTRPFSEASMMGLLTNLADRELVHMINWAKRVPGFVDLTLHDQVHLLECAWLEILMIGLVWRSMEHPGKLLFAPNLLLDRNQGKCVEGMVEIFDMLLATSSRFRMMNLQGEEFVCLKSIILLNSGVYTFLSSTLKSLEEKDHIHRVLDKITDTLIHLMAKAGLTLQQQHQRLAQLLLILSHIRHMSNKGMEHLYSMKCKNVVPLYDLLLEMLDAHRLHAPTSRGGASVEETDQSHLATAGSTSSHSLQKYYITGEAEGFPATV
The assay is described as follows: Relative binding affinity to human recombinant ERalpha receptor using [3H]E2 as substrate after 1 hr by liquid scintillation counting relative to E2. A digest of the protocol: (§1)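 Recombinant human ERα or ERβ (0.25 pmol) incubated 1 h at rt with [3H]-E2 (10 nM) and compound in DMSO (5% final). Nonspecific binding defined with diethylstilbestrol 10 μM. Bound complex captured on hydroxyapatite, washed, resuspended in ethanol, counted by liquid scintillation. Concentrations displacing 50% of bound label compared with E2, which is set at 100%.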

Assay [7] addresses Estrogen receptor beta (Homo sapiens) (UniProt Q92731). Nature of the assay: Relative binding affinity to human recombinant ERbeta receptor using [3H]E2 as substrate after 1 hr by liquid scintillation counting relative to E2. A digest of the protocol:
as §1

The target in assay [8] is T5, 17-beta-hydroxysteroid dehydrogenase type 1 (Mus musculus) (UniProt P51656).
T5 sequence (whole entry): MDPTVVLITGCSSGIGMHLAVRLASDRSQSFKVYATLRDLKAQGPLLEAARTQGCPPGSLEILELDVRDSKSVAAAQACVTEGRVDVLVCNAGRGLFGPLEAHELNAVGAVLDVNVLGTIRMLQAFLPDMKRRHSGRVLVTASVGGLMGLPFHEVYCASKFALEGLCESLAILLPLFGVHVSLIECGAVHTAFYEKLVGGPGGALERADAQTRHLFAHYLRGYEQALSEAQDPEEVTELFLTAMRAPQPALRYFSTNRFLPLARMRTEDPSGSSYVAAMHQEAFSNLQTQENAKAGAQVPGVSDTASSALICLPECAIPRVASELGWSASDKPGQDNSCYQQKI
Nature of the assay: Inhibition of mouse liver cytosolic 17betaHSD1 using [3H]E1 as substrate.

The target of assay [9] is T2, 17-beta-hydroxysteroid dehydrogenase type 1. The assay is described as follows: Inhibition of 17betaHSD1 in human T47D cells using [3H]E1 as substrate incubated for 30 mins prior to substrate addition measured after 30 mins by radioflow detection assay. In kind it is cell-based. A digest of the protocol:
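T47D cells kept in RPMI 1640 with 10% FCS, glutamine, insulin-zinc, pyruvate, antibiotics. Seeded at 5 × 10^5 cells/well in DMEM with FCS, switched to serum-free DMEM after 24 h. Compound added in DMSO (1% final), 30 min preincubation at 37 °C, 5% CO2. Then unlabeled + [3H]-E1 (50 nM final) for 30 min. Steroids extracted into diethylether. Mean of three determinations.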

The target in assay [10] is T6, Estradiol 17-beta-dehydrogenase 2 (Mus musculus) (UniProt P51658).
T6 sequence (whole entry): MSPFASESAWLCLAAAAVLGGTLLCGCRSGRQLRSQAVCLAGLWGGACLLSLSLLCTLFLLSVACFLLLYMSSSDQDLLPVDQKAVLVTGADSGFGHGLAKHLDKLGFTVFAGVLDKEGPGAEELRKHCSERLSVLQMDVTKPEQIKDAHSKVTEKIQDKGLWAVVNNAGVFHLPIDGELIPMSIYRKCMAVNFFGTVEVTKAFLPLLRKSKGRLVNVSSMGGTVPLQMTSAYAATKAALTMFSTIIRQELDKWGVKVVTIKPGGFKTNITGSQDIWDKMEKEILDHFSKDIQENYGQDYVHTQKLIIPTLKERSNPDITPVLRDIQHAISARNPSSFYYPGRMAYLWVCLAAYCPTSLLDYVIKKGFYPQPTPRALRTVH
Nature of the assay: Inhibition of mouse liver microsomal 17betaHSD2 using [3H]E2 as substrate.

Active and inactive are the calls of the source. The rule behind the calls is not given here. A value given as a limit tells only on which side of the number the result lay.

As usually defined, the inhibition is the change of the read-out against control, counted positive when it falls. In general, IC50 refers to the concentration that gives 50% inhibition. A high value points to a need for much substance.

Sequence of Estrogen receptor beta (Homo sapiens) (Q92731 whole entry): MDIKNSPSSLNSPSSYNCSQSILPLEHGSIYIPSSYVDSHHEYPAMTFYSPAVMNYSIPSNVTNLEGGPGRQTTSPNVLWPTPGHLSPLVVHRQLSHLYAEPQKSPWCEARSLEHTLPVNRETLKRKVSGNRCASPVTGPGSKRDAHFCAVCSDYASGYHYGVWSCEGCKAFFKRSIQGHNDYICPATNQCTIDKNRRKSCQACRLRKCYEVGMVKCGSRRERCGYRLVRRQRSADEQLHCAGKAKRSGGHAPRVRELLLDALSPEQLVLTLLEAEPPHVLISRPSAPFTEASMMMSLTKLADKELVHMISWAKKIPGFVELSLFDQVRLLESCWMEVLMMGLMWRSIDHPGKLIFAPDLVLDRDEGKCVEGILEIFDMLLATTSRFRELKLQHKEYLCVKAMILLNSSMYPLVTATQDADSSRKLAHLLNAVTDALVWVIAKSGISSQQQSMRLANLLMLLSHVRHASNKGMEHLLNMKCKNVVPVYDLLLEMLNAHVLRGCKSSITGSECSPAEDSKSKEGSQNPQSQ

`O=S(=O)(CC(F)(F)F)Nc1cccc(-c2c(O)ccc3cc(-c4cccc(O)c4)ccc23)c1`: the inhibition in assay [1] was more than 30%; in the assay filed under Callithrix jacchus [4], 17%; in the assay listed under Callithrix jacchus [5], 32%. For the same compound, the IC50 came out at 32 nM in assay [2], 1210 nM in [3] and 246 nM in assay [9]. Further, the RBA in assay [6] and in [7] was less than 0.1% each time. For the same compound, the inhibition entry in [8] is “inactive”. In [10], the inhibition entry is “Active”.
For `N#Cc1ccccc1S(=O)(=O)Nc1cccc(-c2c(O)ccc3cc(-c4cccc(O)c4)ccc23)c1`, the inhibition in assay [1] was more than 30%; in the assay listed under Callithrix jacchus [4], 43%; in the assay filed under Callithrix jacchus [5] it was 35%. Further, the IC50 in [2] came out at 14 nM; in assay [3], 439 nM; in assay [9], 157 nM. The RBA in assay [6] and in assay [7] was less than 0.1% throughout. Also, the inhibition entry in [8] is “inactive”. Also, the inhibition entry in assay [10] is “Active”.
For `O=S(=O)(Nc1cccc(-c2c(O)ccc3cc(-c4cccc(O)c4)ccc23)c1)c1ccccc1`, the inhibition is more than 30% in [1], 19% in the assay listed under Callithrix jacchus [4] and less than 10% in the assay listed under Callithrix jacchus [5]. In addition, the results for the IC50 in assay [2], in assay [3] and in assay [9] were 15 nM, 403 nM and 196 nM, respectively. The RBA in assay [6] and in assay [7] was less than 0.1% in each case. In [8], the inhibition entry is “inactive”. In addition, the inhibition result in assay [10] was “Active”.
As to `O=S(=O)(Nc1cccc(-c2c(O)ccc3cc(-c4cccc(O)c4)ccc23)c1)c1cccc(O)c1`, the IC50 in [2] turned out to be 14 nM; in assay [3] it was 999 nM; in assay [9] it was 701 nM. Further, the inhibition in the assay filed under Callithrix jacchus [4] is 20%; in the assay listed under Callithrix jacchus [5] it was less than 10%. The RBA in [6] and in assay [7] was less than 0.1% throughout. In addition, the inhibition entry in [8] was “inactive”. Besides, the inhibition result in assay [10] is “Active”.
